The source of these data is ChEMBL document CHEMBL1140409, “Discovery of potent, nonsystemic apical sodium-codependent bile acid transporter inhibitors (Part 2)” (J Med Chem, 2005).

In data set [1] the target is T1, Ileal sodium/bile acid cotransporter (Homo sapiens, UniProt Q12908).
T1 sequence (Q12908 whole entry): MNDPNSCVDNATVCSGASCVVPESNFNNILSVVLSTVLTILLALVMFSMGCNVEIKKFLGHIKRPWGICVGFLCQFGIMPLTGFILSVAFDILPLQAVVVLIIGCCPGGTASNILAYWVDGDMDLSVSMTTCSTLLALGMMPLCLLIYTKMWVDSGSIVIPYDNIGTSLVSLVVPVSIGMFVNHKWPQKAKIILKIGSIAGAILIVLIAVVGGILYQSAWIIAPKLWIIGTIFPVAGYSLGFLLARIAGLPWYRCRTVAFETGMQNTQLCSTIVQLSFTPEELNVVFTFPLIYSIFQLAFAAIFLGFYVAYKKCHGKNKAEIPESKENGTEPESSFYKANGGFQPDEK
Nature of the data set: In vitro inhibition of ASBT mediated uptake of [14C]taurocholate (5 uM) in baby hamster cells expressing human IBAT. The class given is cell-based.

A short description of data set [2]: Amount (dissolved in aqueous Tween-80) in bile of rat was determined by fecal bile acid content for 45 min in a 37 degree C. The class given is ADME, tissue-based, Feces. Also on record: concentration or dose not given beside the values. Particulars: in vivo, 0.75 h. The method, boiled down: (§1)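 Male Wistar rats (275–300 g) were gavaged once each morning for 4 days at 5, 0.2 or 0.04 mpk in aqueous 0.2% (v/v) Tween-80 (2 mL/kg). Feces from the final 48 h were homogenized in twice their weight of water. Homogenate was diluted in butanol/water (2:0.6), extracted 45 min at 37 °C, centrifuged, and bile acids (μmol/day) measured enzymatically. Scores compared against a reference analogue at 0.04 mg/kg.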

A short description of data set [3]: Efficacy to increase fecal bile acid excretion; + is more efficacious. The class given is ADME, tissue-based, Feces. Particulars: rat. The method, boiled down:
as §1

A short description of data set [4]: Efficacy to increase fecal bile acid excretion; ++ is even more effective. The class given is ADME, tissue-based, Feces. Particulars: rat. In short, it runs like this: as §1
Data set [5] in a line: Maximum biliary concentration (dissolved in aqueous Tween-80) was determined on intragastric administration at 5-0.04 mg/kg in […] of rat gavage model. Set-up: dose 0.04 mg/kg, route […]. The class given is ADME, organism-based, Bile. Particulars: […] (blood), po.
Data set [6] can be described thus: Maximum biliary concentration (dissolved in aqueous Tween-80) was determined on intragastric administration at 5-0.04 mg/kg in portal vein of rat gavage model. The class given is ADME, organism-based, Bile. Set-up: dose 0.04 mg/kg, route […]. Particulars: po.

What is called IC50 is the point on the concentration scale where inhibition reaches its midpoint. The term Cmax denotes the peak of the concentration-time curve.

With `CCCCC1(CCCC)CS(=O)(=O)c2ccc(N(C)C)cc2[C@@H](c2ccc(OCc3cccc(CN(CC(=O)O)CC(=O)O)n3)cc2)[C@H]1O`, the IC50 in data set [1] amounted to 4 nM. The Activity in data set [2] was 0.17%. In data set [3], the Efficacy result was “More efficacious than analogue 2”.

As for `CCCCC1(CCCC)CS(=O)(=O)c2ccc(N(C)C)cc2[C@@H](c2ccc(OCCCCCN(CC(=O)O)CC(=O)O)cc2)[C@H]1O`, the IC50 in data set [1] was 2.3 nM. The molecule further came in with an Activity in data set [2] of 0.24%. The Efficacy entry in data set [3] is recorded as “More efficacious than analogue 2”.

In data set [1], `CCCCC1(CCCC)CS(=O)(=O)c2ccc(N(C)C)cc2[C@@H](c2ccc(OCc3cc[n+](C)cc3)cc2)[C@H]1O` gave an IC50 of 0.75 nM. The molecule also came in with an Activity in data set [2] of 0.03%. In addition, in data set [3], the Efficacy entry is reported as “More efficacious than analogue 2”.

Molecule `CCCCC1(CCCC)CS(=O)(=O)c2ccc(N(C)C)cc2[C@@H](c2ccc(OCc3ccc(C[n+]4ccccc4)cc3)cc2)[C@H]1O` showed an IC50 in data set [1] of 1 nM. The molecule further returned an Activity in data set [2] of 0.03%. Moreover, the Efficacy result in data set [4] is listed as “Even more effective”.

Turning to `CCCCC1(CCCC)CS(=O)(=O)c2ccc(N(C)C)cc2[C@@H](c2ccc(OCc3ccc(C[N+]45CCN(CC4)CC5)cc3)cc2)[C@H]1O` [MARALIXIBAT], in data set [2], the Activity was 0.11%. In addition, the Efficacy result in data set [3] is on record as “More efficacious than analogue 2”.

In the case of `CCCCC1(CCCC)CS(=O)(=O)c2ccc(N(C)C)cc2[C@@H](c2ccc(OCC(=O)O)cc2)[C@H]1O`, the IC50 in data set [1] is 27 nM. In data set [2], this molecule came in with an Activity of 15.04%. Further, the highest level in data set [5] (Cmax) was 960 ng/mL.

`CCCCC1(CCCC)CS(=O)(=O)c2ccc(N(C)C)cc2[C@@H](c2ccc(OCCCCC(=O)O)cc2)[C@H]1O` came in with an IC50 in data set [1] of 8.5 nM. Besides, the Activity in data set [2] is listed as 3.3%. For the same molecule, in data set [4], the Efficacy entry is on record as “Even more effective”. The Cmax was 1100 ng/mL in data set [6] and 5100 ng/mL in data set [5].
